# Assay outcomes as filed in PubChem.
# In the library only some 2.8% were active in any assay of this set; here they are far more common.
# PP1 inh: PP1-alpha (human) inhibition in PP5 counter-screen; AID 2235; purified PP1alpha, OMFP fluorescence; inhibition, % at 6.7 µM; 320,000 tested, 0.9% active;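 active means inhibition above the mean inhibition of all tested compounds plus 3 SD, computed separately for each screening campaign, cut at about 15% in these data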
# T cruzi inh: blocks replication of Trypanosoma cruzi | T. cruzi beta-gal in NIH3T3, luminescence, 90 h | inhibition, % (no concentration beside the values) | 300,000 tested, 1.4% active;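 active means mean inhibition across valid replicates above about 55%, limit read from the data; inconclusive means mean below that limit but half or more replicates reach it; inactive means mean below it, under half of replicates reach it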;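 further: signal also drops with host cell toxicity which is not excluded here; 0% = plate median of DMSO wells and 100% = zero luminescence signal; higher percent means less beta-gal luminescence so fewer parasites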
#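 assay system = mouse NIH/3T3 fibroblasts infected with β-gal-expressing T. cruzi Tulahuen C4 | input = 5,000 NIH/3T3 host cells per well | buffer or medium = DMEM plus 2% FBS | timing = 3 h host attachment, then at least 90 h co-culture | measured by = GalScreen luminescence, 60 min | evaluation = luminescence reflecting intracellular parasite burden, expressed as percent inhibition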
# AI-2 QS mod: modulates the Vibrio harveyi AI-2 quorum sensing system | activity change, % at 7.5 µM | Vibrio harveyi JMH597 AI-2 luminescence/OD600 ratio, 9 h; active compounds read low; strain lacks LuxN and CqsS sensors; 0 = neutral-control median | 300,000 tested, 0.4% active | AID 2094; in the data active means activity change below about -75%, passing the limit was not always enough; inconclusive means no clear call, values can overlap the other calls;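 further: luminescence divided by OD600 gain over 9 h not by final OD600 alone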
# UBC13 polyUb: inhibitors of human UBC13 polyubiquitin chain formation; AID 485273; 330,000 tested, 0.47% active; TR-FRET; inhibition, % at 20 µM; in the data active means inhibition above about 45%, passing the limit was not always enough; inconclusive means no clear call, values can overlap the other calls
# p-CIP stab down: compounds decreasing mouse p/CIP protein stability; F442A p/CIP-EGFP cells, EGFP fluorescence, 16 h; decrease of EGFP signal, % at 10 µM; AID 1984; 290,000 tested, 0.01% active;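 active means EGFP signal decrease of at least 30% at 10 µM or well 3 SD below plate mean, unless failing retest; inactive means the rest, including hits failing retest or dose response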
# PP1 inh confirm: confirmation of human PP1 phosphatase inhibitors. shares compounds with PP1 inh. purified PP1alpha, OMFP substrate fluorescence. inhibition, % at 6.7 µM. 1,900 tested, 52% active. AID 2358;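 active means mean PP1 inhibition above a set limit taken from the earlier primary screen, cut at about 15% in these data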
# PP5 inh counter: inhibits human PP5 phosphatase in PP1 counter-screen; inhibition, % at 6.7 µM; shares compounds with PP1 inh; 1,900 tested, 4% active; purified PP5c, OMFP fluorescence;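 active means mean PP5 inhibition over triplicate wells above about 9.5% taken from the earlier PP1 screen, limit read from the data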
# Target sequence (P53041 whole entry, looked up): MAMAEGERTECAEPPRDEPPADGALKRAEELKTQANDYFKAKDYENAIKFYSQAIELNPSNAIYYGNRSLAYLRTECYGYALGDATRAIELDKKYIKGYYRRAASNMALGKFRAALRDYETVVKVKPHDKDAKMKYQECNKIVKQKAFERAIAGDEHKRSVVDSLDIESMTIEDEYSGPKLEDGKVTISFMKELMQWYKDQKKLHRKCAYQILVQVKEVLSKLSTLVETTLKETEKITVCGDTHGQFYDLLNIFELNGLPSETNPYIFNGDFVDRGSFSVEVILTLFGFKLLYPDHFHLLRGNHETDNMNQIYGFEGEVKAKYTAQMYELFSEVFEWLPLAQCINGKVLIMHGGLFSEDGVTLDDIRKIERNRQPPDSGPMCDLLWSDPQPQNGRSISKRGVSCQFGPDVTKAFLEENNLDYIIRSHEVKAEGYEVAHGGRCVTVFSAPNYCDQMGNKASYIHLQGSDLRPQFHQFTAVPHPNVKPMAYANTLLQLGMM
# * marks the source's active call; other numbers are inactive results; ? = inconclusive; . = not tested or not shown.
SMILES,PP1 inh,T cruzi inh,AI-2 QS mod,UBC13 polyUb,p-CIP stab down,PP1 inh confirm,PP5 inh counter
CC(C)CN(C(=O)CCNC(=O)c1ccc(Cl)cc1)c1c(N)n(CC(C)C)c(=O)[nH]c1=O,-3,.,.,-3,.,.,.
CCCn1c(=O)c(C(=O)Nc2ncccc2C)c(O)c2ccccc21,24*,-15,14,17,9,21*,-5
CCCCNC(=O)CC(C(=O)N1CCc2ccccc21)n1ccnc1 (stereo unspecified),-3,-7,20,-4,-12,.,.
Cc1cc(C)c2nc(NNC(=O)c3ccc(S(=O)(=O)N4CCCC(C)C4)cc3)sc2c1 (stereo unspecified),21*,61*,91,-82,2,24*,3
CN(Cc1nc(-c2cnccn2)no1)Cc1n[nH]c2c1CCCC2,.,-18,20,.,-20,.,.
CC(C(=O)Nc1ccccc1)N1CCN(C(=O)c2ccco2)CC1 (stereo unspecified),0,.,.,3,.,.,.
CSc1ccc(CN2CCCN(C)CC2)cc1,4,17,8,2,-10,.,.
Cc1cc(NC(=O)CSc2ccc(-c3ccc(Br)cc3)nn2)no1,18*,6,16,-2,0,-3,-3
CCCCOc1ccc(C2C(C(=O)c3ccc(C)o3)=C(O)C(=O)N2CC2CCCO2)cc1 (stereo unspecified),20*,-9,17,-18,-12,27*,-2
O=C(O)c1cc(-c2ccc(Cl)c(Cl)c2)n(-c2ccccc2)n1,58*,1,25,4,-3,52*,-5
c1ccc(-c2ccc(C3=Nn4c(nnc4-c4cc(-c5ccccc5)n[nH]4)SC3)cc2)cc1,30*,29,11,-10,-8,33*,3
O=C(COC(=O)CNS(=O)(=O)c1ccc(Br)cc1Cl)NC1CC1,1,-11,13,-2,.,.,.
CN(C)C(=N)c1n[nH]nc1SCc1ccc(Cl)c(Cl)c1,25*,-25,30,-7,-9,-3,-6
O=C(NCCCN1CCOCC1)c1ccc(N2CCOCC2)c([N+](=O)[O-])c1,-2,9,8,-3,-5,.,.
Fc1ccc(C2CC(c3ccco3)=NN2c2ccccc2)cc1 (stereo unspecified),3,5,27,22,-48,.,.
O=c1cc(-c2ccccc2)cc(-c2ccccc2)n1O,20*,-22,-82*,-1,.,13,-3
c1cc2ccc3ccc(-n4cnnn4)c4ccc(c1)c2c34,20*,9,-5,12,-5,23*,-1
CCOc1cccc(C2C(C(=O)c3ccc(C)o3)=C(O)C(=O)N2c2nccs2)c1 (stereo unspecified),22*,2,19,-25,-9,11,0
CCc1nnc(NS(=O)(=O)c2ccc(NC(=S)NC(=O)/C=C/c3ccc(F)cc3)cc2)s1,20*,-9,-1,-17,-2,12,2
Oc1c(CN2CCc3ccccc3C2)cc(Cl)c2cccnc12,31*,51,-89*,28,9,40*,0
O=C(O)c1ccc(NC(=O)C2C3CCC(O3)C2C(=O)O)cc1 (stereo unspecified),75*,-7,26,-6,3,31*,37*
COCCn1c(=O)[nH]c(=O)c2c1nc(-c1ccc(-c3ccc(Cl)cc3[N+](=O)[O-])o1)n2Cc1ccccc1,18*,36,-6,-32,-12,38*,6
Cc1cccc(C(=O)Nc2cccc3cccnc23)c1,.,-21,11,-1,10,.,.
CCN(c1ccccc1)S(=O)(=O)c1cc(C(=O)Nc2ccccc2Cl)ccc1F,1,13,5,-2,-12,.,.
C#CCOCCOCCOCCNc1nc(N2CCN(C(=O)CCCCCCCCCCNC(=O)[C@@H](CCSC)n3cc(CCO)nn3)CC2)nc(N2CCN(C(=O)CCCCCCCCCCNC(=O)[C@@H]([C@H](C)O)n3cc(C)nn3)CC2)n1,6,.,.,22,.,.,.
SMILES,PP1 inh,T cruzi inh,AI-2 QS mod,UBC13 polyUb,p-CIP stab down,PP1 inh confirm,PP5 inh counter
Cc1cc(Cl)c(S(=O)(=O)N2CCN(c3ccc(F)cc3)CC2)cc1OCC(=O)NC1CCCCC1,18*,?,13,-4,-15,2,-2
N#CC1(NC(=O)CSc2nnc(-c3ccccc3F)n2N)CCCCC1,-1,-2,24,-1,.,.,.
CS(=O)(=O)N(CC(O)CON=C1c2ccccc2-c2ccccc21)c1ccc(F)cc1 (stereo unspecified),-2,19,20,7,-3,.,.
COc1ccc(OCC(=O)NNC(=O)Cn2c(=O)cnc3ccccc32)cc1,.,.,.,4,.,.,.
CCC(C)(C)NC(=O)C(c1cccn1C)N(Cc1ccc(OC)cc1)C(=O)Cn1nnc2ccccc21 (stereo unspecified),30*,0,12,-2,-7,25*,2
CN1CC(=O)N(CC(=O)Nc2cccc(S(=O)(=O)N3CCOCC3)c2)C1=O,-6,12,22,-6,-1,.,.
Cc1ccc(S(=O)(=O)CCC(=O)Nc2nc(-c3ccccn3)cs2)cc1,27*,.,.,-35,.,40*,2
Cc1ccc(Nc2c(-c3ccc(N4CCOCC4)cc3)nc3cnccn23)cc1,63*,-2,-2,11,-3,-3,-3
CC(NC(=O)CN1C(=O)NC2(CCCCC2C)C1=O)c1ccccc1 (stereo unspecified),0,.,.,6,.,.,.
Cc1ccccc1-n1c(=O)[nH]c(=O)c2c(N)c(C(=O)c3ccc(Cl)cc3)sc21,5,11,11,4,2,.,.
O=C(CSc1nc2nc(-c3cccs3)cc(C(F)(F)F)c2c(=O)[nH]1)Nc1ccc(F)c(F)c1,39*,-10,42,-17,-6,30*,2
Cc1sc2nc(CN3CCCC3)nc(N3CCN(S(=O)(=O)c4cccs4)CC3)c2c1C,27*,46,15,3,-11,13,0
CCc1cc(=O)[nH]c(-n2[nH]c(-c3ccccc3)cc2=O)n1,-1,-12,21,0,6,.,.
O=C(O)CSc1cc(C(=O)c2ccccc2O)cn2c(=O)c3c(-c4ccccc4)csc3nc12,20*,-4,68,6,-23,16*,-5
CC(=O)c1ccc(S(=O)(=O)N(C)CCCC(=O)N(C)Cc2c(F)cccc2Cl)cc1,0,-1,34,2,-2,.,.
CC(C)N(C(=O)[C@H]1CC(CC(=O)NCCN2CCOCC2)C(=O)N2CCc3c([nH]c4ccccc34)[C@]12C)C(C)C (stereo partly specified),.,.,.,-1,.,.,.
COc1ccc(CN(C)C(=O)C(Cc2ccccc2)NC(=O)c2ccccc2)c(OC)c1 (stereo unspecified),0,-7,16,-4,.,.,.
O=C(COc1cccnc1[N+](=O)[O-])Nc1ccc(F)cc1,.,.,.,-2,.,.,.
CC(C)n1cc(/C=C/c2cc[n+](C)cc2)c2ccccc21,.,45,17,-261,-601,.,.
Cc1cc(C)c2nc(NC(=O)c3ccc([N+](=O)[O-])o3)sc2c1,-1,36,18,-19,-18,.,.
